Read-outs that look alike come from different tables or passages of the source.
How the values were obtained:
[1] = system: p53^R280K MDA-MB-231 cells; test: WST-1 cell proliferation assay; type: cell-based, human; details: for inhibition of cell proliferation (in words): MDA-MB-231, 24 h or 72 h; for IC50: Homo sapiens, read-out: IC50, inhibition of cell proliferation
[2] = system: p53^R280K MDA-MB-231 cells; test: Annexin V staining; type: cell-based, human; details: MDA-MB-231, 6 μM or 12 μM, 24 h
[3] = system: p53^R273H MDA-MB-468 cells; test: Annexin V staining; type: cell-based, human; details: MDA-MB-468, 6 μM or 12 μM, 24 h
WT p53 MCF-7 cells [4] = test: Annexin V staining; type: cell-based, human; details: MCF-7, 24 h
Summary of the method: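 After 24 h exposure to test compound or DMSO, MCF-7 cells (RPMI 1640, 10% FBS, 1% penicillin/streptomycin, 1% L-glutamine) were scraped, PBS-washed and taken up in Annexin V binding buffer. They were stained with fluorochrome-conjugated Annexin V for 15 min at RT in the dark, then PI staining solution was added. Flow cytometry read-out; % Annexin V-positive cells expressed relative to DMSO.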

[5] = target: p53^R280K in MDA-MB-231 cells (Homo sapiens, UniProt P04637, R280K); test: Western blot of p53 expression; type: cell-based; details: MDA-MB-231, 6 μM or 12 μM, 24 h
Summary of the method: (§1)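 Cells were treated 24 h with 6 μM or 12 μM test compound or DMSO and lysed in NP-40/Tris-Cl pH 8.0 buffer with protease inhibitors. Load on 4–12% SDS-PAGE was 20 μg for MDA-MB-231 and MDA-MB-468 or 50 μg for MCF-7. After PVDF transfer, blots were probed with p53 DO-1 antibody, reprobed for GAPDH as loading control and developed by ECL.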

[6] = target: p53^R273H in MDA-MB-468 cells (Homo sapiens, UniProt P04637, R273H); test: Western blot of p53 expression; type: cell-based; details: MDA-MB-468, 6 μM or 12 μM, 24 h
Summary of the method: as §1

WT p53 in MCF-7 cells = WT p53 in MCF-7 cells (Homo sapiens, UniProt P04637); test: Western blot of p53 expression; type: cell-based; details: MCF-7, 6 μM or 12 μM, 24 h
Summary of the method: as §1

WT p53 MCF-7 cells [7] = test: WST-1 cell proliferation assay; type: cell-based, human; details: MCF-7, 24 h or 72 h; compared to mutant p53 cells
Summary of the method: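 WST-1 assay. Test compound in DMSO was added to cells at 40,000 cells/ml, giving 1% DMSO final, and plated at 4,000 cells/well in duplicate; medium-only wells served as background. Incubation was 24 h or 72 h at 37 °C, then WST-1 for 2 h and OD450 read. Proliferation is expressed as % of DMSO control; triplicate experiments. MCF-7 grown in RPMI 1640, MDA-MB-436 in DMEM.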

Log P determination = type: physicochemical; details: octanol/sodium phosphate buffer (pH 7.4)
[8] = system: p53^R273H MDA-MB-468 cells; test: WST-1 cell proliferation assay; type: cell-based, human; details: MDA-MB-468, 24 h or 72 h

S=C=NC12CC3CC(CC(C3)C1)C2 [Ad-ITC 1, 1-Isothiocyanatoadamantane]
inhibition of cell proliferation (in words) [1]: failed to show any significant inhibition of cell proliferation | increase in Annexin V stained cells compared to DMSO [2]: did not induce significant increase in apoptosis | increase in Annexin V stained cells compared to DMSO [3]: did not induce significant increase in apoptosis | increase in Annexin V stained cells compared to DMSO (WT p53 MCF-7 cells [4]): did not display any significant increase | mutant p53 expression (western blot) [5]: no depletion | mutant p53 expression (western blot) [6]: no depletion | WT p53 expression (western blot) (WT p53 in MCF-7 cells): did not decrease WT p53 expression

S=C=NC1C2CC3CC(C2)CC1C3 (stereo not shown) [Ad-ITC 2, 2-Isothiocyanatoadamantane]
inhibition of cell proliferation (in words) [1]: failed to show any significant inhibition of cell proliferation

S=C=NCC12CC3CC(CC(C3)C1)C2 [Ad-ITC 3, 1-Isothiocyanatomethyladamantane]
IC50 ([1]; MDA-MB-231, 24 h): 24 to 48 µM | IC50 ([1]; MDA-MB-231, 72 h): 24 to 48 µM | inhibition of cell proliferation (in words) [1]: dose-dependent activity | inhibition of cell proliferation / sensitivity (in words) (WT p53 MCF-7 cells [7]): remarkably less sensitive | increase in Annexin V stained cells compared to DMSO [2]: 2.0-5.1 fold | increase in Annexin V stained cells compared to DMSO [3]: 2.0-5.1 fold | increase in Annexin V stained cells compared to DMSO (WT p53 MCF-7 cells [4]): did not display any significant increase | mutant p53 expression (western blot) [5]: differential decrease in the expression of mutant p53 | mutant p53 expression (western blot) [6]: differential decrease in the expression of mutant p53 | WT p53 expression (western blot) (WT p53 in MCF-7 cells): did not decrease WT p53 expression

CC(N=C=S)C12CC3CC(CC(C3)C1)C2 (stereo not shown) [Ad-ITC 4, 1-Isothiocyanato-1-(adamantan-1-yl)ethane]
inhibition of cell proliferation (in words) [1]: did not show any significant inhibition

S=C=NCCC12CC3CC(CC(C3)C1)C2 [Ad-ITC 5, 1-Isothiocyanato-2-(adamantan-1-yl)ethane]
IC50 ([1]; MDA-MB-231, 24 h): 24 to 48 µM | IC50 ([1]; MDA-MB-231, 72 h): 12 to 24 µM | inhibition of cell proliferation / sensitivity (in words) (WT p53 MCF-7 cells [7]): did not inhibit MCF-7 cell proliferation | logP at 18 h (Log P determination): 4.76 | increase in Annexin V stained cells compared to DMSO (WT p53 MCF-7 cells [4]): did not display any significant increase | mutant p53 expression (western blot) [5]: differential decrease in the expression of mutant p53 | mutant p53 expression (western blot) [6]: differential decrease in the expression of mutant p53 | WT p53 expression (western blot) (WT p53 in MCF-7 cells): did not decrease WT p53 expression

S=C=Nc1ccc(C23CC4CC(CC(C4)C2)C3)cc1 [Ad-ITC 7, 1-(4-Isothiocyanatophenyl)adamantane]
inhibition of cell proliferation (in words) [1]: significantly less potent than Ad-ITCs 3, 5, and 6

S=C=NCCOC12CC3CC(CC(C3)C1)C2 [Ad-ITC 8, 1-(2-Isothiocyanatoethoxy)adamantane]
inhibition of cell proliferation (in words) [1]: not active in vitro | logP at 18 h (Log P determination): 4.42

CC(C)(COC12CC3CC(CC(C3)C1)C2)N=C=S [Ad-ITC 9, 1-(2-Isothiocyanato-2-methylpropoxy)adamantane]
inhibition of cell proliferation (in words) [1]: not active in vitro

CCCC(CN=C=S)C1C2CC3CC(C2)CC1C3 (stereo not shown) [Ad-ITC 10, 2-(1-Isothiocyanatopentan-2-yl)adamantane]
inhibition of cell proliferation (in words) [1]: did not show any significant inhibition

CC12CC3CC(C)(C1)CC(N=C=S)(C3)C2 [Ad-ITC 11, 1-Isothiocyanato-3,5-dimethyladamantane]
inhibition of cell proliferation (in words) [1]: failed to show any significant inhibition of cell proliferation

O=C(CC12CC3CC(CC(C3)C1)C2)N=C=S [Ad-ITC 12, 2-(Adamantan-1-yl)acetyl isothiocyanate]
inhibition of cell proliferation (in words) [1]: failed to inhibit the cell proliferation

O=C1CNC(=S)N1CCC12CC3CC(CC(C3)C1)C2 [Ad-compound 13, 3-(2-(Adamantan-1-yl)ethyl)-2-thioxoimidazolidin-4-one]
inhibition of cell proliferation (in words) [1]: did not inhibit the proliferation | inhibition of cell proliferation (in words) [8]: did not inhibit MDA-MB-468 cells proliferation | inhibition of cell proliferation / sensitivity (in words) (WT p53 MCF-7 cells [7]): did not inhibit MCF-7 cell proliferation | increase in Annexin V stained cells compared to DMSO [2]: did not induce significant increase in apoptosis | increase in Annexin V stained cells compared to DMSO [3]: did not induce significant increase in apoptosis | increase in Annexin V stained cells compared to DMSO (WT p53 MCF-7 cells [4]): did not display any significant increase | mutant p53 expression (western blot) [5]: failed to affect mutant p53 expression | mutant p53 expression (western blot) [6]: failed to affect mutant p53 expression | WT p53 expression (western blot) (WT p53 in MCF-7 cells): did not decrease WT p53 expression

C1C2CC3CC1CC(C2)C3 [adamantane, Adamantane, reference compound]
inhibition of cell proliferation (in words) [1]: did not inhibit MDA-MB-231 cells proliferation | inhibition of cell proliferation (in words) [8]: did not inhibit MDA-MB-468 cells proliferation | inhibition of cell proliferation / sensitivity (in words) (WT p53 MCF-7 cells [7]): did not inhibit MCF-7 cell proliferation
